Source: ChEMBL document CHEMBL1152202, “Synthesis and biological evaluation of helicid analogues as mushroom tyrosinase inhibitors” (Bioorg Med Chem Lett, 2008)
The source made the active and inactive calls. No cut-off for these calls is given here.

Tests used:
[1] = target: T1, Tyrosinase (Agaricus bisporus) (UniProt O42713); experiment: Inhibition of mushroom tyrosinase assessed as 3,4-dihydroxy-L-phenylalanine oxidation at 0.1 mM
T1 sequence (whole entry): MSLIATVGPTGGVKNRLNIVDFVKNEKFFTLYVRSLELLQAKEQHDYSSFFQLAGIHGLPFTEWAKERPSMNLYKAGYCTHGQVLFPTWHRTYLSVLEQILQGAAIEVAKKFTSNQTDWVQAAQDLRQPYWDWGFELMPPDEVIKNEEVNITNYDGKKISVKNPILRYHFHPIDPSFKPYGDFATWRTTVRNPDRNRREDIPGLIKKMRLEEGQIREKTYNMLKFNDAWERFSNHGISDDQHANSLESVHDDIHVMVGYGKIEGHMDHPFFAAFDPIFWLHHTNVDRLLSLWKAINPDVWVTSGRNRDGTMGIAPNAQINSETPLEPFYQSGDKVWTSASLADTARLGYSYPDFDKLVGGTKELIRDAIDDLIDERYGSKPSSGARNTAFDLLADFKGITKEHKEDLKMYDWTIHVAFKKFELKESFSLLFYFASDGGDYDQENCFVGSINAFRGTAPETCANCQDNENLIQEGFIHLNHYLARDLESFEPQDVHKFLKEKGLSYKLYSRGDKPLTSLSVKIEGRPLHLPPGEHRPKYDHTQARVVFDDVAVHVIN
Outline: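 Mushroom tyrosinase was the enzyme source. Activity was reported as IC50 in mM, with compounds tested up to 3.0 mM, and as percent inhibition at 0.1 mM. Values are means of three separate experiments.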

[2] = target: T2, Tyrosinase (Agaricus bisporus, UniProt O42713); experiment: Inhibition of mushroom tyrosinase assessed as 3,4-dihydroxy-L-phenylalanine oxidation
T2 sequence (O42713 whole entry): T1 sequence (whole entry)

[3] = system: Mus musculus; experiment: Toxicity in mouse assessed as mortality at 1200 mg/kg, po administered as single gavage dose after 20 days; type: organism-based; parameters: dose 1200 mg/kg, route oral; conditions: in vivo, 480 h
Outline: (§1)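 Acute oral toxicity in mice: one 1200 mg/kg dose given by gavage. Clinical symptoms and mortality were followed for 20 days. Animals were autopsied at the end of the 20-day period, and organs were examined for gross changes.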

[4] = system: Mus musculus; experiment: Toxicity in mouse assessed by autopsy at 1200 mg/kg, po administered as single gavage dose after 20 days; type: organism-based; parameters: dose 1200 mg/kg, route oral; conditions: in vivo, 480 h; outline: as §1

Compound	inhibition [1]	IC50 [2]	Activity [1]	Activity [3]	Activity [4]
CC1(C)O[C@@H]2[C@H](O)[C@@H](CO)O[C@@H](Oc3ccc(C=O)cc3)[C@@H]2O1	13%	620 µM	–	–	–
O=Cc1ccc(O[C@@H]2O[C@H](CO)[C@@H](O)[C@H](O)[C@H]2O)cc1	30%	940 µM	–	Non-toxic	Non-toxic
O=Cc1ccc(O)cc1 [4-HYDROXYBENZALDEHYDE]	15%	1120 µM	–	–	–
O=Cc1ccc(O[C@@H]2O[C@@H]3CO[C@@H](c4ccccc4)O[C@H]3[C@@H](O)[C@H]2O)cc1	77%	52 µM	–	Non-toxic	Non-toxic
CC(=O)OC[C@H]1O[C@@H](O[C@H]2[C@H](OC(C)=O)[C@@H](OC(C)=O)[C@H](Oc3ccc(C=O)cc3)O[C@@H]2COC(C)=O)[C@H](OC(C)=O)[C@@H](OC(C)=O)[C@H]1OC(C)=O	5%	> 3000 µM	–	–	–
O=Cc1ccc(O[C@@H]2O[C@H](COC(c3ccccc3)(c3ccccc3)c3ccccc3)[C@@H](O)[C@@H](O)[C@H]2O)cc1	–	> 3000 µM	inactive	–	–

More lines, main results first:

inhibition [1]	IC50 [2]	Activity [1]	Compound	Activity [3]	Activity [4]
24%	430 µM	–	COP(=O)(OC)OC[C@H]1O[C@@H](Oc2ccc(C=O)cc2)[C@H](O)[C@H](O)[C@@H]1O	–	–
10%	2540 µM	–	O=Cc1ccc(O[C@@H]2O[C@H](CO)[C@@H](O)[C@@H](O)[C@H]2O)cc1 [HELICIDE]	–	–
22%	–	–	COc1ccc(/C=C/C(=O)O)cc1	–	–
42%	280 µM	–	O=Cc1ccc(O[C@@H]2OC[C@@H](O)[C@@H](O)[C@H]2O)cc1	–	–
–	> 3000 µM	inactive	CC(=O)OC[C@H]1O[C@@H](Oc2ccc(C=O)cc2)[C@H](OC(C)=O)[C@@H](OC(C)=O)[C@@H]1OC(C)=O	–	–
–	–	inactive	OC[C@H]1O[C@@H](Oc2ccc(O)cc2)[C@H](O)[C@@H](O)[C@@H]1O	–	–
–	> 3000 µM	inactive	CC(=O)O[C@H]1[C@@H](OC(C)=O)[C@H](Oc2ccc(C=O)cc2)O[C@H](CO)[C@H]1OC(C)=O	–	–
–	> 3000 µM	inactive	O=Cc1ccc(O[C@@H]2OC[C@@H](OC(=O)c3ccccc3)[C@@H](OC(=O)c3ccccc3)[C@H]2OC(=O)c2ccccc2)cc1	–	–
